PubChem BioAssay AID623889 (Vanderbilt Specialized Chemistry Center, 2012)
Several values for one entry are separate records, joined by “and”; a condition that tells them apart may be missing. Identical values can stand only once.

Biological target: Metabotropic glutamate receptor 4 (Rattus norvegicus) (UniProt P31423)
Experiment: glutamate potency shift at mGlu4 – rat, HEK/GIRK cells, thallium flux, mGlu4 lead optimization, SAR follow-up (AID 623889)
Conditions: at 30 µM, stronger effect = higher value; for glutamate max response: glutamate fold shift, measured here: glutamate maximal response with compound
In short: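 Material: HEK cells stably co-expressing GIRK channel, M4 receptor and rat mGlu4; reagent: glutamate concentration-response series with thallium; dosing: single test compound concentration, 30 µM final (from 2x solution); schedule: compound pre-incubation about 2.5 min before glutamate addition; detection: thallium influx through GIRK via FluoZin-2 AM fluorescence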

Metabotropic glutamate receptor 4 (Rattus norvegicus), sequence (P31423 whole entry, looked up): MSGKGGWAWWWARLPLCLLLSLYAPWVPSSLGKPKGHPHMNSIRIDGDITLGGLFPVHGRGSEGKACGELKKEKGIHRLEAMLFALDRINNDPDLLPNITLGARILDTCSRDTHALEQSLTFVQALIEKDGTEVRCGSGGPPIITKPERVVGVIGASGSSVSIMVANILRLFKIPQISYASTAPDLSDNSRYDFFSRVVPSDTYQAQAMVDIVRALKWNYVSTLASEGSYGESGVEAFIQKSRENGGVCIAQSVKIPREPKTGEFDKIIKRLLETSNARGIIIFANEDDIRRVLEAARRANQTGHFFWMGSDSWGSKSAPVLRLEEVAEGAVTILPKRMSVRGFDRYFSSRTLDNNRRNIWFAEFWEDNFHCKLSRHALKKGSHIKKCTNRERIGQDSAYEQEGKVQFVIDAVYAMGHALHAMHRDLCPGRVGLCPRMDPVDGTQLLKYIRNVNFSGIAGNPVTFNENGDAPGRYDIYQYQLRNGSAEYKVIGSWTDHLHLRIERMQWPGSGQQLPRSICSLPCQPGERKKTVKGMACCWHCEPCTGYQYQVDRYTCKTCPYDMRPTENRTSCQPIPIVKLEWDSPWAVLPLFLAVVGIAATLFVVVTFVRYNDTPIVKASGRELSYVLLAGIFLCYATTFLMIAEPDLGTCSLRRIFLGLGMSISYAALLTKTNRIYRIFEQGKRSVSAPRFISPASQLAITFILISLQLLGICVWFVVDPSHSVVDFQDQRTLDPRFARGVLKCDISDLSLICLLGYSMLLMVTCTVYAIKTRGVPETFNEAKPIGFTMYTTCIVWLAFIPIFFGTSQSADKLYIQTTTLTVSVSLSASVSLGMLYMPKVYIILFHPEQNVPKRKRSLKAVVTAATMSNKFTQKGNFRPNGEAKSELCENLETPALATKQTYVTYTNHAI

Row | SMILES | fold shift | glutamate max response
1 | CC(C)N(C(=O)c1ccccn1)c1cccc(Cl)c1 | 3.16 | 108%
2 | Clc1cccc(Nc2ncnc3cccnc23)c1 | 4.02 | 87.2%
3 | O=C(Nc1ccc2cn[nH]c2c1)c1ccccn1 | 11.9 | 103%
4 | O=C(Nc1cccc(Cl)c1)c1ccccn1 | 30.2 | 88.8%
5 | Clc1cccc(Nc2noc3cccnc23)c1 | 31.1 and 22.7 and 17.8 | 90.3% and 98.5% and 99.1%
6 | COc1cc(Nc2noc3cccnc23)ccc1Cl | 6.67 | 84.3%
7 | FC(F)Oc1cccc(Nc2noc3cccnc23)c1 | 21.7 and 16.3 | 98.4% and 99.7%
8 | Clc1ccc2nc(-c3ccccn3)[nH]c2c1 | 15.3 | 87.2%
9 | COc1cc2nc(-c3ccccn3)[nH]c2cc1Cl | 3.21 | 90.9%
10 | Fc1cccc(Nc2noc3cccnc23)c1 | 8.9 | 93.6%
11 | O=C(Nc1ccc2c(c1)C(=O)NC2=O)c1ccccn1 | 2.52 | 105%
